From article PMC6235538 (Science Advances, 2018)
Bridges are numbered along the chain shown (N, C = ends). Where no end group is shown, it is not given here.

Tests used:
[1] = tested on: FL-BCRs on transduced Raji lymphoma cells; experiment: Surface staining of BCR-transduced Raji cells by biotinylated peptides; format: binding, human; details: synthetic biotinylated peptides, flow cytometry
Summary of the method: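 Raji cells were lentivirally transduced with a lymphoma BCR scFv fused to a membrane-anchored human antibody Fc fragment, then FACS-sorted for BCR carriers. Cells were grown with 10% FBS, 10 mM Hepes, penicillin/streptomycin and 2 mM GlutaMAX. Surface staining used synthetic biotinylated peptides and an anti-IgG Fc antibody, read by flow cytometry. One Raji population served as the Fc-staining control.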

[2] = tested on: cells from FL patient 4 biopsy; experiment: Flow cytometry staining of control biopsy cells; format: binding, human; details: control biopsy sample
Summary of the method: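 Flow cytometry on control B cells from a lymphoma biopsy, stained with a synthetic biotinylated cyclic peptide ligand. B cells were gated with a B220-specific antibody. Bound peptide was detected with FITC-labelled streptavidin.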

Row | Sequence | binding to BCRs on transduced Raji cells (in words) [1] | staining by the FL1 peptide (in words) [2]
1 | CMPHWQNHC (disulfide 1-9 (inferred)) [FL2] | BCRs capable of binding to the peptides were present on these cells | 
2 | CTTDQARKC (disulfide 1-9 (inferred)) [FL3] | BCRs capable of binding to the peptides were present on these cells | 
3 | CILDLPKFC (disulfide 1-9 (inferred)) [FL1] | BCRs capable of binding to the peptides were present on these cells | did not demonstrate any significant staining
